Activity, IC50 and inhibition data for four compounds are collected here from ChEMBL document CHEMBL2062477, “Dual-Specificity Phosphatase CDC25A/B Inhibitor Identified from a Focused Library with Nonelectrophilic Core Structure” (ACS Med Chem Lett, 2012).

The subject of experiment [1] is tsFT210. Description: Induction of apoptosis in mouse tsFT210 cells assessed as increase in subG1 population at 50 uM after 17 hrs by propidium iodide staining-based flow cytometric analysis. The class given is functional, cell-based. The note with it: in the assay text read “after 4 hrs” for “after 17 hrs”. Summed up: (§1)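 tsFT210 cells synchronized at G2 by 17 h at 39 °C, then released for 4 h at 32 °C with compound (5–50 μM) or DMSO vehicle; 100 nM nocodazole reference. Cell-cycle phase distribution, including sub-G1, determined by flow cytometry.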

The target of experiment [2] is T1, M-phase inducer phosphatase 2 (Homo sapiens, UniProt P30305).
T1 sequence (P30305 whole entry): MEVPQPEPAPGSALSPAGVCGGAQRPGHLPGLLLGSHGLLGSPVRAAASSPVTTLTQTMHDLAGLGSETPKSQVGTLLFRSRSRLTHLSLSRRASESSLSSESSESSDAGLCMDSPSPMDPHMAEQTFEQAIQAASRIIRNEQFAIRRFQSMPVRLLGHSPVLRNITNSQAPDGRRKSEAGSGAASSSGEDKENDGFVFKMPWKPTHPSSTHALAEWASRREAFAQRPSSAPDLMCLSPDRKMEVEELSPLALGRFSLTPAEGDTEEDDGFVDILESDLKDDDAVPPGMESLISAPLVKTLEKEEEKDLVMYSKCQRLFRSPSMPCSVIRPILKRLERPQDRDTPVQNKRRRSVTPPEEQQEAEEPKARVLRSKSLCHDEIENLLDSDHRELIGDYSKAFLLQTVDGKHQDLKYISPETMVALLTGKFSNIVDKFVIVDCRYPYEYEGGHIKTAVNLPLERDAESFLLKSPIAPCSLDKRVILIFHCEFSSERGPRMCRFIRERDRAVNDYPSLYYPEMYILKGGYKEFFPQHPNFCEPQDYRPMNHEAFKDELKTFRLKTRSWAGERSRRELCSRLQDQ
Description: Inhibition of CDC25B.

Experiment [3] deals with tsFT210. Description: Inhibition of CDC25 in mouse tsFT210 cells assessed as hyperphosphorylation of CDK1 protein by Western blot analysis. Format: cell-based. Summed up: (§2)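 G2-arrested tsFT210 cells (39 °C, 17 h) released at 32 °C for 4 h with compound or vehicle; CDK1 phosphorylation status and total CDK1 assessed by Western blotting.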
Experiment [4] deals with T2, Dual specificity protein phosphatase 1 (Homo sapiens, UniProt P28562).
T2 sequence (P28562 whole entry): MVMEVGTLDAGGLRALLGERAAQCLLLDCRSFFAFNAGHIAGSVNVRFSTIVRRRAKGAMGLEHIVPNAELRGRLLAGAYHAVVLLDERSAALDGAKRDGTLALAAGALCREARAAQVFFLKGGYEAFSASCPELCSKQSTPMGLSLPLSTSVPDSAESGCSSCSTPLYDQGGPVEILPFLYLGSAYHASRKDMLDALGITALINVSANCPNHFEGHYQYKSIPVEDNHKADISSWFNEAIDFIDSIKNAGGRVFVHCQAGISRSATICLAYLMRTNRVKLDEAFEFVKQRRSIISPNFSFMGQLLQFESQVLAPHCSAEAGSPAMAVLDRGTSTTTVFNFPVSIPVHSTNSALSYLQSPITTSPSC
Description: Inhibition of MKP1.

Experiment [5] deals with T3, Dual specificity protein phosphatase 6 (Homo sapiens, UniProt Q16828).
T3 sequence (Q16828 whole entry): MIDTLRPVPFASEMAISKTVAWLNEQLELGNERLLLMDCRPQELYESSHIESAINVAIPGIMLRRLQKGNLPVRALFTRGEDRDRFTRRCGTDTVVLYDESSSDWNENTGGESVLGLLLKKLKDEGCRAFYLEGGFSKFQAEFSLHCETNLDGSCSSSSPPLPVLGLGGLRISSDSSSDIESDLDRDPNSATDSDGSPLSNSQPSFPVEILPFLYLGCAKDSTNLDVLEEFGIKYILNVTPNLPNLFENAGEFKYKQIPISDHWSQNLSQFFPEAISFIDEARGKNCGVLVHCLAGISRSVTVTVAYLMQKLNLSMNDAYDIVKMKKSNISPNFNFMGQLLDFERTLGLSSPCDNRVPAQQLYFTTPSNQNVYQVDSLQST
Description: Inhibition of MKP3.

Experiment [6] concerns the target Dual specificity protein phosphatase 3 (Homo sapiens, UniProt P51452). Description: Inhibition of VHR.
The target in experiment [7] is T4, M-phase inducer phosphatase 3 (Homo sapiens, UniProt P30307).
T4 sequence (P30307 whole entry): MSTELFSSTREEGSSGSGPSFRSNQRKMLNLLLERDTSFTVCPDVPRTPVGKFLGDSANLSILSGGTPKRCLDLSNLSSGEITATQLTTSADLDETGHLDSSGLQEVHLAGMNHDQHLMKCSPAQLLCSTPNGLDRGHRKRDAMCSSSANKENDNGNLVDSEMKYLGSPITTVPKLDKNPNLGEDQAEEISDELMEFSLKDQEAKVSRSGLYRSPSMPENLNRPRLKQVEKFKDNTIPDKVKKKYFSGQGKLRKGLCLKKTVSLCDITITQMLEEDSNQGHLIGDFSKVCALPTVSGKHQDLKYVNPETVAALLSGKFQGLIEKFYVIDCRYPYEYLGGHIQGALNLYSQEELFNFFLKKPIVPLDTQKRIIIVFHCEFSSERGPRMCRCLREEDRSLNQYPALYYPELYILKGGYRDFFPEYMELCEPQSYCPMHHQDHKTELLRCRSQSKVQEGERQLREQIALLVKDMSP
Description: Inhibition of CDC25C.

In experiment [8] the target is T5, M-phase inducer phosphatase 1 (Homo sapiens, UniProt P30304).
T5 sequence (P30304 whole entry): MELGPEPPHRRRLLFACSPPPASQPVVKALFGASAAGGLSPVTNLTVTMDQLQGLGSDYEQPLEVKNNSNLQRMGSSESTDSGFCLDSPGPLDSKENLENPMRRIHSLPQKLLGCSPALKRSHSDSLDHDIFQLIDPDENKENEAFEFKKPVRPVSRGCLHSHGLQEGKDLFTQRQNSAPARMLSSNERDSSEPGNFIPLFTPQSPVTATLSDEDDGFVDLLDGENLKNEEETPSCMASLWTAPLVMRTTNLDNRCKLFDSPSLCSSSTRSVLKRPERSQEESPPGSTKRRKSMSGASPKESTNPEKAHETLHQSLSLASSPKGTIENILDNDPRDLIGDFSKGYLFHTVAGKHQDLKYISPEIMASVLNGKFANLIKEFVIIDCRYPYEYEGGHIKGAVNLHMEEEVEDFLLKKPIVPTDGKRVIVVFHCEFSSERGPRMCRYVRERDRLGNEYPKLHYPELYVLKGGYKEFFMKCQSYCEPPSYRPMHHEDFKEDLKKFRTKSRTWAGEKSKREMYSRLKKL
Description: Inhibition of CDC25A.

Experiment [9] deals with tsFT210. Description: Induction of ROS generation in mouse tsFT210 cells at 50 uM at 32 degC for 30 min measured by flow cytometric analysis pretreated with H2DCFDA at 39 degC.
Experiment [10] is described as follows: Cell cycle arrest in mouse tsFT210 cells assessed as accumulation at G2/M phase by propidium iodide staining-based flow cytometric analysis. Format: functional. In a few lines:
as §1

For experiment [11], the target named is T5, M-phase inducer phosphatase 1. Description: Inhibition of CDC25A in presence of 2 mM DTT. In a few lines:
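In vitro inhibition of purified CDC25A or CDC25B with DTT concentration in the assay buffer varied.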

In experiment [12] the target is T6, Tyrosine-protein phosphatase non-receptor type 1 (Homo sapiens, UniProt P18031).
T6 sequence (P18031 whole entry): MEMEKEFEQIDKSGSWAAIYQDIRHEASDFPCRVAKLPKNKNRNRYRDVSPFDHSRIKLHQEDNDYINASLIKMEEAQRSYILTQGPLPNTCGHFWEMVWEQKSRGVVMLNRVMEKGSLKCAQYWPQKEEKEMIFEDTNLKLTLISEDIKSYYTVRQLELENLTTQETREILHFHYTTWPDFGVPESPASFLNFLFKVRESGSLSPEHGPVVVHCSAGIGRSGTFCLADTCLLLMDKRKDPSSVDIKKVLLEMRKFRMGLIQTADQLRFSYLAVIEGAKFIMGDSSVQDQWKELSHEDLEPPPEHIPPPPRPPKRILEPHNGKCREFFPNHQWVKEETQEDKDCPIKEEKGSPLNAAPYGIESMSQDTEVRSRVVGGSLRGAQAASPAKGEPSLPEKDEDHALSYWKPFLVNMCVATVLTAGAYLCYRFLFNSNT
Description: Inhibition of PTP1B.

Experiment [13] concerns HL-60. Description: cells. As to conditions: Homo sapiens, HL-60, 48 h.
The nature of experiment [14]: Cell cycle arrest in mouse tsFT210 cells assessed as accumulation at G2/M phase at 5 to 50 uM by propidium iodide staining-based flow cytometric analysis. Format: functional. Summed up:
as §1

The test system of experiment [15] is tsFT210. Description: Inhibition of CDC25 in mouse tsFT210 cells assessed as hyperphosphorylation of CDK1 protein at 50 uM by Western blot analysis. Format: cell-based. Summed up: as §2

Active and inactive are the calls of the source. The rule behind the calls is not given here.

Sequence of Dual specificity protein phosphatase 3 (P51452 whole entry): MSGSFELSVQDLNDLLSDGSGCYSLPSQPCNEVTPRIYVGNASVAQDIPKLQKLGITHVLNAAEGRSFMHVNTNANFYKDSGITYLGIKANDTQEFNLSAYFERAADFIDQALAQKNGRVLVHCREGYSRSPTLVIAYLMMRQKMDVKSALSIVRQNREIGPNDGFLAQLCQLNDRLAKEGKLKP

For `CCCCCCCCCCCCCCC/C(NCc1ccccc1)=C1/C(=O)OC(CO)C1=O` (stereo not drawn), the result in experiment [1] and in experiment [9] was inactive. In addition, the IC50 was 8.42 µM in [2]; > 100 µM in experiment [4]; > 100 µM in [5]; 11.4 µM in [6]; > 100 µM in [7]; 16.6 µM in experiment [8]. For the same compound, the results for the IC50 in experiment [11] and in experiment [12] were 16.6 µM and > 100 µM, respectively. For the same compound, the inhibition entry in experiment [3] was “Dose-dependent effect”. The Activity result in experiment [10] is “Dose-dependent effect”.

As to `CCCCCCCCCCCCCCCC(NCc1ccccc1O)=C1C(=O)OC(CO)C1=O` (mixture of isomers), the result in [1] and in experiment [9] was inactive. In addition, the inhibition entry in experiment [3] was “Dose-dependent effect”. In addition, the IC50 in experiment [4] was > 100 µM; in experiment [5] it was > 100 µM; in [6], 24.9 µM; in [7], > 100 µM; in experiment [8], 13.5 µM; in experiment [11] it was 13.5 µM. For the same compound, the IC50 in experiment [12] was > 100 µM; in [13] it was 2.44 µM. The Activity entry in experiment [10] is “Dose-dependent effect”.

For `CCCCCCCCCCCCCCCC(NCc1cccc(C)c1)=C1C(=O)OC(CO)C1=O` (mixture of isomers), the outcome in experiment [1], in experiment [9] and in experiment [14] was inactive. In addition, the IC50 in experiment [2] was > 100 µM; in experiment [4], > 100 µM; in experiment [5] it was > 100 µM; in [6], 1.63 µM; in experiment [7], > 100 µM; in [8], > 100 µM. The IC50 in [12] was > 100 µM. Besides, in experiment [15], the inhibition entry was “inactive”.

With `CCCCCCCCCCCCCCCC(NCc1cccc(Cl)c1)=C1C(=O)OC(CO)C1=O` (mixture of isomers), the IC50 in experiment [2] is > 100 µM; in [4], > 100 µM; in experiment [5] it was > 100 µM; in [6], 1.43 µM; in experiment [7], > 100 µM; in experiment [8], > 100 µM. Further, the IC50 in [12] was > 100 µM; in experiment [13], 12 µM.
